Results taken from ChEMBL document CHEMBL1142882, “Design, parallel synthesis and SAR of novel urotensin II receptor agonists” (Eur J Med Chem, 2007).
pEC50: −log10 of the molar value. Active and inactive are the calls of the source. The calls are words filed in the database; no cut-off is given here.

Experiments:
Format in all cases: functional, cell-based
[1] = biological target: T1, Urotensin-2 receptor (Homo sapiens) (UniProt Q9UKP6); assay: Agonist activity at human urotensin-2 receptor transfected in NIH3T3 cells after 5 days by R-SAT assay relative to urotensin-2
T1 sequence (whole entry): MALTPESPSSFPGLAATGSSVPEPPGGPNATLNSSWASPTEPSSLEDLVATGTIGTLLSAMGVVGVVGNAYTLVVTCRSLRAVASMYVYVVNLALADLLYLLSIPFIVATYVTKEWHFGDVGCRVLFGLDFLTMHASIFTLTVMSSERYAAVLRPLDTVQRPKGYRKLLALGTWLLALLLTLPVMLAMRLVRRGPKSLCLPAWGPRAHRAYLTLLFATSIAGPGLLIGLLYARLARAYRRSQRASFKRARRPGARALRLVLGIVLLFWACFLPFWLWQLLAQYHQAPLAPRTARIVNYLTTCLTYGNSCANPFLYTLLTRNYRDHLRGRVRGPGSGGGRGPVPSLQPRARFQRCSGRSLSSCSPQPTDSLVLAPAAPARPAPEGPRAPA
Method in brief: (§1)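 NIH-3T3 cells grown to 80% confluence in DMEM with 10% bovine calf serum and 1% penicillin/streptomycin/glutamine, transfected 18 h with human UII receptor plus β-galactosidase marker, then trypsinized and frozen. Thawed batches were quality-checked with control compound, then incubated with compounds or reference ligands for five days in 5% CO₂. Reporter enzyme activity read at 420 nm.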

Urotensin-2 receptor = biological target: T2, Urotensin-2 receptor (Homo sapiens, UniProt Q9UKP6); assay: (§2) Agonist activity at human urotensin-2 receptor transfected in NIH3T3 cells after 5 days by R-SAT assay; method in brief: as §1
T2 sequence (Q9UKP6 whole entry): T1 sequence (whole entry)

[2] = biological target: T1, Urotensin-2 receptor (Homo sapiens); assay: as §2; method in brief: as §1

Row | SMILES | Efficacy [1] [%] | pEC50 (Urotensin-2 receptor) | also measured
1 | Cc1ccc(C(CCN(C)C)NC(=O)C#Cc2ccccc2)cc1 (stereo not given) | 131 |  | 
2 | COc1ccc(CC(=O)NC(CCN(C)C)c2ccc(Cl)cc2)cc1 (stereo not given) | 65 |  | 
3 | CN(C)CCC(NC(=O)Cc1ccc(C(F)(F)F)cc1)c1ccc(Cl)cc1 (stereo not given) | 53 |  | 
4 | Cc1ccc(C(CCN(C)C)NC(=O)Cc2ccccc2)cc1 (stereo not given) | 83 |  | 
5 | CN(C)CCC(NC(=O)/C=C/c1ccccc1)c1ccc(Cl)cc1 (stereo not given) | 128 |  | 
6 | CN(C)CCC(NC(=O)C#Cc1ccccc1)c1ccc(Cl)cc1 (stereo not given) | 124 |  | 
7 | CN(C)CCC(NC(=O)CCc1ccccc1)c1ccc(Cl)cc1 (stereo not given) | 139 |  | 
8 | CN(C)CCC(NC(=O)/C=C/c1ccccc1)c1ccc2ccccc2c1 (stereo not given) | 116 |  | 
9 | CN(C)CCC(NC(=O)C#Cc1ccccc1)c1ccc2ccccc2c1 (stereo not given) | 115 |  | 
10 | CN(C)CCC(NC(=O)/C=C/c1ccc(C(F)(F)F)cc1)c1ccc2ccccc2c1 (stereo not given) | 117 | 6.87 | 
11 | CN(C)CCC(NC(=O)Cc1ccccc1)c1ccc(Cl)cc1 (stereo not given) | 76 |  | 
12 | COc1ccc(CCC(=O)NC(CCN(C)C)c2ccc3ccccc3c2)cc1 (stereo not given) | 113 | 5.85 | 
13 | CN(C)CCC(NC(=O)/C=C/c1ccc(C(F)(F)F)cc1)c1ccc(Cl)cc1 (stereo not given) | 133 | 6.89 | 
14 | CN(C)CCC(NC(=O)CCc1ccc(C(F)(F)F)cc1)c1ccc2ccccc2c1 (stereo not given) | 75 | 6.43 | 
15 | Cc1ccc(C(CCN(C)C)NC(=O)CCc2ccccc2)cc1 (stereo not given) | 73 |  | 
16 | COc1ccc(CC(=O)NC(CCN(C)C)c2ccc3ccccc3c2)cc1 (stereo not given) |  |  | Activity [2]: inactive; Activity [1]: inactive
17 | CN(C)CCC(NC(=O)CCc1ccccc1)c1ccc2ccccc2c1 (stereo not given) | 107 |  | 
18 | Cc1ccc(C(CCN(C)C)NC(=O)Cc2ccc(C(F)(F)F)cc2)cc1 (stereo not given) | 25 |  | 
19 | CN(C)CCC(NC(=O)Cc1ccc(C(F)(F)F)cc1)c1ccc2ccccc2c1 (stereo not given) | 40 |  | 
20 | COc1ccc(/C=C/C(=O)NC(CCN(C)C)c2ccc(C)cc2)cc1 (stereo not given) | 79 | 5.70 | 
21 | CN(C)CCC(NC(=O)CCc1ccc(C(F)(F)F)cc1)c1ccc(Cl)cc1 (stereo not given) | 73 |  | 
22 | COc1ccc(/C=C/C(=O)NC(CCN(C)C)c2ccc3ccccc3c2)cc1 (stereo not given) | 106 | 6.42 | 
23 | Cc1ccc(C(CCN(C)C)NC(=O)/C=C/c2ccccc2)cc1 (stereo not given) | 97 | 5.81 | 
24 | COc1ccc(CCC(=O)NC(CCN(C)C)c2ccc(Cl)cc2)cc1 (stereo not given) | 101 |  | 
25 | COc1ccc(CCC(=O)NC(CCN(C)C)c2ccc(C)cc2)cc1 (stereo not given) | 67 |  | 
26 | Cc1ccc(C(CCN(C)C)NC(=O)/C=C/c2ccc(C(F)(F)F)cc2)cc1 (stereo not given) | 96 | 6.36 | 
27 | Cc1ccc(C(CCN(C)C)NC(=O)CCc2ccc(C(F)(F)F)cc2)cc1 (stereo not given) | 60 |  | 
28 | COc1ccc(CC(=O)NC(CCN(C)C)c2ccc(C)cc2)cc1 (stereo not given) | 62 |  | 
29 | COc1ccc(/C=C/C(=O)NC(CCN(C)C)c2ccc(Cl)cc2)cc1 (stereo not given) | 99 | 6.29 | 
30 | CN(C)CCC(NC(=O)Cc1ccccc1)c1ccc2ccccc2c1 (stereo not given) | 121 |  | 
